Source: ChEMBL document CHEMBL3085648, “Enhancement of kinase selectivity in a potent class of arylamide FMS inhibitors” (Bioorg Med Chem Lett, 2013)

Tests used:
[1] = (§1) Metabolic stability in human liver microsomes assessed as compound remaining after 10 mins; type: ADME; details: liver microsomes, read-out: Stability
Outline: (§2)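 Compound was incubated with human, mouse or rat liver microsomal preparations. Stability is the percent of compound remaining after 10 min.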

[2] = molecular target: Mast/stem cell growth factor receptor Kit (Homo sapiens, UniProt P10721); assay: Inhibition of KIT (unknown origin)
Mus musculus = assay: Inhibition of CSF-1-induced c-fos gene expression in mouse spleen at 20 mg/kg, po after 6 hrs; type: functional
Outline: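 In the mouse pharmacodynamic model, compound was given orally. Spleen c-fos mRNA induced by an iv injection of CSF-1 was measured 6 or 8 h after dosing.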

[3] = Metabolic stability in rat liver microsomes assessed as compound remaining after 10 mins; type: ADME; details: read-out: Stability; outline: as §2
[4] = Tmax in Sprague-Dawley rat at 5 mg/kg, po; type: ADME, organism-based; set-up: dose 5 mg/kg, route oral; details: in vivo
[5] = AUC in Sprague-Dawley rat at 5 mg/kg, po; type: ADME, organism-based; set-up: dose 5 mg/kg, route oral; details: plasma
[6] = Oral bioavailability in Sprague-Dawley rat at 5 mg/kg; type: ADME, organism-based; details: in vivo
[7] = Terminal half life in Sprague-Dawley rat at 5 mg/kg, po; type: ADME, organism-based; set-up: dose 5 mg/kg, route oral; details: in vivo, read-out: beta t1/2 (converted)
[8] = Cmax in Sprague-Dawley rat at 5 mg/kg, po; type: ADME, organism-based; set-up: dose 5 mg/kg, route oral; details: in vivo
[9] = Systemic clearance in Sprague-Dawley rat at 1 mg/kg, iv; type: ADME, organism-based; set-up: dose 1 mg/kg, route intravenous; details: in vivo
[10] = Volume of distribution in Sprague-Dawley rat at 1 mg/kg, iv; type: ADME, organism-based; set-up: dose 1 mg/kg, route intravenous; details: in vivo
Liver microsome = assay: as §1; type: ADME; details: microsomes, 10 min; outline: as §2

Sequence of Mast/stem cell growth factor receptor Kit (P10721 whole entry): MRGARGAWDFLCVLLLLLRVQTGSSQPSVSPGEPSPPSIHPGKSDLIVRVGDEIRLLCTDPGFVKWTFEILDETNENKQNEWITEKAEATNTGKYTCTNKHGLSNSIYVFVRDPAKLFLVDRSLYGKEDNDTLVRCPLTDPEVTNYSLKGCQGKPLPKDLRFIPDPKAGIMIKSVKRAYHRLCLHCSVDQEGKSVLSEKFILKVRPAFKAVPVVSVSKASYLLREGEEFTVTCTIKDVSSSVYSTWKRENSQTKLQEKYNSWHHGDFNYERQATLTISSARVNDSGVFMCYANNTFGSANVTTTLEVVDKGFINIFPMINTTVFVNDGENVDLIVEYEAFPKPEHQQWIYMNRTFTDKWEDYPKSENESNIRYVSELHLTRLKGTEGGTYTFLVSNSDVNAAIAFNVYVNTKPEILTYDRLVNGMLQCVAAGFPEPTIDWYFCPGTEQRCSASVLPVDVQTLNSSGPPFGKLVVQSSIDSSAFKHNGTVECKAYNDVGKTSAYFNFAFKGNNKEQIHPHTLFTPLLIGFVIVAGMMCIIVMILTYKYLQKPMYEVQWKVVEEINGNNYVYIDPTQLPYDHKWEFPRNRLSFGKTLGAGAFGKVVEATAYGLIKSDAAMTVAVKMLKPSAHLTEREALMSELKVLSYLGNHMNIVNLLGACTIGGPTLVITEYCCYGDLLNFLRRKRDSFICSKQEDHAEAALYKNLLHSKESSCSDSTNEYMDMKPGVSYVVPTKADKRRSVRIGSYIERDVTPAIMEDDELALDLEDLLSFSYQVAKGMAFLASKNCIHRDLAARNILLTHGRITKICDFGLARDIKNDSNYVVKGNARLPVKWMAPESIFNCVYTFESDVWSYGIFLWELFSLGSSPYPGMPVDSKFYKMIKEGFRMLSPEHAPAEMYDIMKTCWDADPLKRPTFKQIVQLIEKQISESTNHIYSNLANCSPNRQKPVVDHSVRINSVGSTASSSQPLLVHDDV

| Compound | remaining at 10 min [1] | IC50 [2] | inhibition in vivo at 20 mg/kg (Mus musculus) | remaining at 10 min [3] | Tmax [4] | AUC [5] | bioavailability [6] | half-life [7] | Cmax [8] | clearance [9] | Vd [10] | Stability (Liver microsome) |
| --- | --- | --- | --- | --- | --- | --- | --- | --- | --- | --- | --- | --- |
| COCCNCC(C)(C)c1ccc(NC(=O)c2nc(C#N)c[nH]2)c(C2=CCC(C)(C)CC2)c1 | 35% | 110 nM | 0% | 39% | – | – | – | – | – | – | – | – |
| CC1(C)CC=C(c2cc(C(C)(C)N3CCN(CCO)CC3)ccc2NC(=O)c2nc(C#N)c[nH]2)CC1.Cl | – | – | – | – | 2.8 h | 690 ng·h/mL | 31% | 6.5 h | 210 nM | 34 mL/min/kg | 7.6 L/kg | – |
| CC(=O)N1CCN(C(C)(C)c2ccc(NC(=O)c3nc(C#N)c[nH]3)c(C3=CCC(C)(C)CC3)c2)CC1 | – | 40 nM | – | – | – | – | – | – | – | – | – | ND(Insoluble) |
